# Compound activity as filed in PubChem.
# T cell modulator – T cell immune modulation candidate | 2C CD8+ T cell-vesicle binding, flow cytometry; hits give low values | response (vesicle binding), % at 7 µM | hit rate 0.068% among 330,000;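 active = response, share of CD8 T cells binding vesicles, and their 90th percentile fluorescence all below set limits, cut at about 80% in these data, passing the limit was not always enough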;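 note: values below 100% mean blocked vesicle binding to the CD8+ T cells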
#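 Read-out – percent CD8+ FL2 mean versus row control · System – murine 2C transgenic CD8+ T lymphocytes · Times – 1.5 h cell–vesicle binding at 37 °C, then 20 min icy labelling · Control set – naked vesicles low, QL9 vesicles with vehicle high · Detection – cytometric PE anti-B7-1 and Alexa647 anti-CD8 signals after 1% paraformaldehyde fixation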
# HIF act – HIF pathway transcriptional activation; U2OS HRE-luciferase reporter, luminescence; normalized: DMSO 0%, desferrioxamine 100%; AID 1910; hit rate 0.32% among 300,000; activation, % at 7.5 µM (by protocol);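 active = mean activation of at least 10% of the iron chelator positive control signal, with at least half of replicates also reaching 10%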
# JMJD2C inh – blocks human GASC-1 demethylase activity; GST-JMJD2C(1-420) H3K9me3 demethylation, DELFIA europium; inhibition, % at 2.35 µM; Q9H3R0; hit rate 0.069% among 330,000;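 active = more than half of a compound's replicate wells show inhibition beyond 50%, single wells judged on their own value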;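 note: signal counts dimethyl H3K9 product captured on neutravidin plate; 0% = median of DMSO wells and 100% = 0.3 times that DMSO median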
# Target sequence (Q9H3R0 1-420 limits assumed): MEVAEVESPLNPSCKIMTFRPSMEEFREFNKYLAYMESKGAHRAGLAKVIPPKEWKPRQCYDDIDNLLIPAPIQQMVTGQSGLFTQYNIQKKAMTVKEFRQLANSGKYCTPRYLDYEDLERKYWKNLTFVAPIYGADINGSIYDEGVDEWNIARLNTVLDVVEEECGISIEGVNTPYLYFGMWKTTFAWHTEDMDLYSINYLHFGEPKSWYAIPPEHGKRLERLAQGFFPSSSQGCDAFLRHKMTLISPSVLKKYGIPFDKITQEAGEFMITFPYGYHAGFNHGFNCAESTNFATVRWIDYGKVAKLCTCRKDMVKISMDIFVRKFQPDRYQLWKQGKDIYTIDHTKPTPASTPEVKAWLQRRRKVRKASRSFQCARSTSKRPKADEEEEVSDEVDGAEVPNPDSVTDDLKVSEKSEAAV
# Mot1-301 SUMO – inhibitors of SUMOylation pathway: yeast Mot1-301 growth rescue. hit rate 1% among 320,000. AID 2716. S. cerevisiae Mot1-301 growth rescue, ATP luminescence, 38.5C; percent above DMSO median, 100 means doubled. growth rescue, % at 18.8 µM;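 active = every valid replicate shows activation above 250% relative to neutral control wells; inactive = the rest, any valid replicate at or below 250%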;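 note: OY570 slx delta 5 strain wells were the positive control but not used for scaling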
# Yeast Mot1 SUMO – SUMO pathway inhibitors in yeast Mot1-301 growth. shares compounds with Mot1-301 SUMO. S. cerevisiae Mot1-301 galactose growth, ATP luminescence, 24 h; -100 = growth of slx-deleted rescue strain. growth activity, percent, % at 42 µM. 2,300 tested, under 10 active. AID 493004;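 active = Signal drops as the depositor expects, and the fitted half-maximal dose is no more than ten times the top valid tested dose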;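 note: more negative values mean stronger growth rescue toward the control strain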
# An asterisk follows results filed as active; i = inactive; · = no result shown; + = active, no number; [ ] = another dose, or the depositor's remark. The list is not random: actives were taken first. Their share in the collection is about 1.4%.
SMILES,T cell modulator,HIF act,JMJD2C inh,Mot1-301 SUMO,Yeast Mot1 SUMO
CCOc1ccc(S(=O)(=O)N2CCC(C(=O)N3CCN(c4ccccc4)CC3)CC2)cc1,501,-1,-2,487*,0
c1ccc2nc3c(nc2c1)OCC1CCCCN31 (centres undefined),495,-14,-1,360*,0
O=C(NCC1OCCCN1S(=O)(=O)c1cc(F)ccc1F)C(=O)NC1CCCCC1 (centres undefined),351,0,-2,335,·
COc1cccc2c1cc1c(=O)n(CC(=O)NCc3ccccn3)nc(C)n12,391,0,-5,25,·
O=C(O)C1CCCCC1C(=O)Nc1ccc(S(=O)(=O)N2CCCC2)cc1 (centres undefined),208,0,-65,447*,0
CCOc1ccc(NC(=O)c2ccc(-c3csc(C)n3)cc2)cc1,186,-1,16,11,·
Cc1ccc(OCCNC(=O)c2ccccc2F)cc1,168,2,9,714,·
CCc1ccc(/C(C)=N\Nc2ccc([N+](=O)[O-])cc2)cc1,313,3,i,22,·
CC1(C)NC(=O)N(CCCCOc2ccccc2[N+](=O)[O-])C1=O,406,-1,-4,6,·
CCC(=O)NNC(=O)Cc1c(C)n(C(=O)c2ccc(Cl)cc2)c2ccc(OC)cc12,690,0,2,-7,·
Cc1ccccc1N1CCN(CC(=O)Nc2ccccc2C(=O)NC2CC2)CC1,263,·,11,0,·
CCC(NC(=O)c1ccccc1NC(=O)c1ccco1)C(=O)NC1CCCCC1 (centres undefined),261,0,1,381*,0
O=C(O)CCCNS(=O)(=O)Cc1ccccc1,123,0,2,4,·
Cc1ccc2nc(-c3ccc(F)cc3)nc(SCC(=O)NCC3CCCO3)c2c1 (centres undefined),415,0,2,0,·
Cc1cccc(NC(=O)CSCC(=O)N2CCCc3ccccc32)c1,333,0,0,503*,0
O=C(Nc1cnccc1C(F)(F)F)NC1CCCCC1,902,0,5,-6,·
O=C(Nc1c(Cl)cccc1Cl)C1CCN(C(=O)c2cccs2)CC1,234,0,-7,-10,·
CCC(=O)NCCSc1c[nH]c2ccccc12,344,0,-48,131,·
Cc1cccc(NS(=O)(=O)c2ccc3[nH]c(=O)cc(C(=O)O)c3c2)c1,629,0,13,544*,1[21 µM]
O=C(CNS(=O)(=O)c1ccc([N+](=O)[O-])cc1)N/N=C/c1ccc(O)cc1O,134,2,14,3,·
Cc1cccc(NC(=S)NCc2ccco2)c1C,715,0,-1,619*,0
COc1ccccc1CC(=O)Nc1ccc2c(c1)C(=O)NC2=O,146,0,-7,-4,·
CCCCCC(=O)NNC(=S)NC(=O)c1ccccc1[N+](=O)[O-],401,0,39,17,·
CCOC(=O)c1ccc(NC(=O)CC2Sc3ncnn3C2=O)cc1 (centres undefined),558,0,3,674*,-1
COc1ccccc1NS(=O)(=O)c1cc(Cl)ccc1OC,247,3,13,442*,1
SMILES,T cell modulator,HIF act,JMJD2C inh,Mot1-301 SUMO,Yeast Mot1 SUMO
COc1c(Cl)cc(Cl)cc1/C=N/NC(=O)c1nnn(-c2nonc2N)c1CN1CCC(C)CC1,150,0,7,-17,·
COc1cccc(C(=O)c2c[nH]c(C(=O)NCCCN3CCOCC3)c2)c1,i,1,10,-4,·
Cc1ccc(NC(=O)CSc2nn(-c3ccc(Cl)cc3)c(=S)s2)cc1S(=O)(=O)N(C)C,388,-1,-8,1,·
N#Cc1c(-c2ccco2)cc(-c2cccnc2)nc1N,561,0,8,675*,1
O=C(c1ccc(-n2cncn2)c([N+](=O)[O-])c1)N1CCN(S(=O)(=O)c2ccc(F)c(F)c2)CC1,511,0,-8,-3,·
COc1ccc2c(c1)[C@H]1[C@H](CO2)[C@H](c2ccccc2)[C@]2(C)C(=O)Nc3ccc(C)cc3C(=O)N12,380,·,·,598*,-1
CC(NC(=O)[C@H](C)N1C(=O)N2CCc3c([nH]c4ccccc34)[C@@]2(C)C1=O)c1ccccc1 (some centres undefined),360,0,1,-2,·
O=c1nc2ccc(Cl)cn2c2ccc(S(=O)(=O)N3CCOCC3)cc12,361,0,-16,577*,0
CC1C(=O)CC(c2ccccc2)N(C)C1c1ccccc1 (centres undefined),356,0,7,537*,0
Oc1ccc(C=Nc2ccc(N3CCOCC3)cc2)c(O)c1,153,2,3,-5,·
Cc1ccc(NC(=O)COC(=O)c2csc3c2CCC(C)C3)cc1S(=O)(=O)N1CCCCC1 (centres undefined),141,-1,3,+,0
CCc1noc(C)c1C(=O)Nc1nc(-c2ccc(F)cc2)c(C)s1,186,0,5,634*,0
Cc1ccc(N(CC(=O)Nc2cccc(C)c2)S(=O)(=O)c2cccc3nonc23)cc1,253,-1,-3,616*,0[21 µM]
CCN(CC)c1ncnc2ccc(Br)cc12,491,2,1,410*,0
CCS(=O)(=O)c1nc(S(=O)(=O)c2ccc(Cl)cc2)c(N2CCc3ccccc3C2)s1,366,0,-20,444*,0
O=C(Oc1ccc2c(c1)OCO2)c1cccs1,283,0,-1,478*,1
N#Cc1ccccc1S(=O)(=O)N1CCN(C(=O)[C@@H]2CCCN2C(=O)c2cccs2)CC1,294,·,1,-4,·
COC(=O)c1[nH]c2cc(C)ccc2c1NC(=O)CN1CCN(c2ccccc2OC)CC1,i,0,-22,492*,0[21 µM]
CN(C(=O)CSc1nnc(-c2ccncc2)n1Cc1ccccc1)C1CCS(=O)(=O)C1 (centres undefined),211,0,-5,-3,·
CCC(=O)Nc1ccc(S(=O)(=O)NCc2ccco2)cc1,616,0,-6,659*,1
Cc1ccc2nc(NC(=O)CNS(=O)(=O)c3ccc(Br)s3)sc2c1,537,0,1,520*,0
O=c1[nH][nH]c(C(F)(F)F)c1C=NCc1cccs1,183,0,-7,+,0
CCCCCc1cccnc1,155,0,2,8,·
CC(C)CN(C(=O)COC(=O)c1ccc2c(c1)OCO2)c1c(N)n(Cc2ccccc2)c(=O)[nH]c1=O,215,0,-2,710*,1
CC(C)N=C(NS(=O)(=O)NC(=O)c1ccccc1)c1ccccc1,534,-1,38,456*,0
O=C1c2ccccc2C(=O)N1CCCCSc1nc2ccccc2c(=O)n1CCCN1CCOCC1,121,0,3,+,0
O=C(Nc1ccc(F)cc1)Nc1ccccc1C(=O)NCCN1CCNC1=O,155,0,-3,0,·
CCc1nnc(NC(=O)c2cccc(S(=O)(=O)N3CCN(c4ccccc4)CC3)c2)s1,397,1,-4,572*,0
CSCCC(NC(=O)c1ccc(Cl)cc1Cl)C(=O)NNC(=O)c1ccncc1 (centres undefined),0,·,-1,-11,·
